Measurements reported in ChEMBL document CHEMBL3297646, “Structure-activity relationship study of non-steroidal NPC1L1 ligands identified through cell-based assay using pharmacological chaperone effect as a readout” (Bioorg Med Chem, 2014).
Calls of active or inactive are those of the source. No cut-off for these calls is given here.

Assays:
[1] = target: T1, NPC1-like intracellular cholesterol transporter 1 (Homo sapiens) (UniProt Q9UHC9); experiment: Binding affinity to human GFP-tagged NPC1L1 L1072T/L1168I mutant expressed in HEK293 cells assessed as localization to plasma membrane at 30 uM after 24 hrs by fluorescence microscopic analysis; assay type: cell-based
T1 sequence (whole entry): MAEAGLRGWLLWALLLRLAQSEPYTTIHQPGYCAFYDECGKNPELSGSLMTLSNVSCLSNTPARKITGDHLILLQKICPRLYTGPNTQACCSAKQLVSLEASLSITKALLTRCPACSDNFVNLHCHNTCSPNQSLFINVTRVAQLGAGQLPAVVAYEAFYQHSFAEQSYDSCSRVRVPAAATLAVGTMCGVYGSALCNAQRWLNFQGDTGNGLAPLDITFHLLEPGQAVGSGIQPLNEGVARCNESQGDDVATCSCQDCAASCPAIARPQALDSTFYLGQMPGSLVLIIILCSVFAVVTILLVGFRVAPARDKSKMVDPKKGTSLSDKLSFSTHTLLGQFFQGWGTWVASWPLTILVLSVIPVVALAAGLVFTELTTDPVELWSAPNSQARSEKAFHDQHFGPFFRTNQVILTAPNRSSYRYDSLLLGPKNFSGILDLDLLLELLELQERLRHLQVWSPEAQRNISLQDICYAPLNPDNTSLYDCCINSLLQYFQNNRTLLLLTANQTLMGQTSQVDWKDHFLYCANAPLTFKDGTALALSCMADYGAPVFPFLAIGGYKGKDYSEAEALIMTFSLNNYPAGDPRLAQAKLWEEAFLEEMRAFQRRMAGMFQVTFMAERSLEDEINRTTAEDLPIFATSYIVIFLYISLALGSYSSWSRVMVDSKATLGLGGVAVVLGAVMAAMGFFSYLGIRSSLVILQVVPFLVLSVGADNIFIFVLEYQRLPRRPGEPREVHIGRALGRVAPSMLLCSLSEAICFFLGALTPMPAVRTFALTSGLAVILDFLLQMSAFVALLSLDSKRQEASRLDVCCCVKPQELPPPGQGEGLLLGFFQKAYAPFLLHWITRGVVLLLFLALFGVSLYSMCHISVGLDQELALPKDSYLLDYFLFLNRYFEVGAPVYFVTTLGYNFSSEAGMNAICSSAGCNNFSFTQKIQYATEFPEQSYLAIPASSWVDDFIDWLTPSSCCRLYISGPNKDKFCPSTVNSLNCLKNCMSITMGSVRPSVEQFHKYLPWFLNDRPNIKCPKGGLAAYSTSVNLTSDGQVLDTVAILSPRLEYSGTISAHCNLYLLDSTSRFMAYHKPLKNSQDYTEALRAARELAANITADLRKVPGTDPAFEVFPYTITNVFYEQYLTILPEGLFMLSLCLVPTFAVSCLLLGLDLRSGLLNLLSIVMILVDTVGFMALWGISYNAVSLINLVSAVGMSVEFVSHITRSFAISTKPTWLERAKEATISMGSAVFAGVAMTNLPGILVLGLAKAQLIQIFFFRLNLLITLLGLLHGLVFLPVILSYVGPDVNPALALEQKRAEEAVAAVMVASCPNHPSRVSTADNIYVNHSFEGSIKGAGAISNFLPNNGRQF
Summary of the method: (§1)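 HEK293 cells stably expressing EGFP-tagged NPC1L1 L1072T/L1168I were plated on poly-D-lysine-coated glass-bottomed wells (20 µg/mL in PBS) and grown 24 h. They were then exposed to compound at 10 or 30 µM (0.1% final DMSO) and fixed in 3.7% formaldehyde-PBS. Read-out was % of EGFP signal localized to the plasma membrane.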

[2] = target: T1, NPC1-like intracellular cholesterol transporter 1 (Homo sapiens); experiment: Binding affinity to human GFP-tagged NPC1L1 L1072T/L1168I mutant expressed in HEK293 cells assessed as localization to plasma membrane at 10 uM after 24 hrs by fluorescence microscopic analysis; assay type: cell-based; summary of the method: as §1
[3] = target: T1, NPC1-like intracellular cholesterol transporter 1 (Homo sapiens); experiment: Binding affinity to human EGFP-tagged full-length NPC1L1 L1072T/L1168I mutant expressed in HEK293 cells assessed as protein stabilization after 24 hrs by fluorescence assay; assay type: cell-based
Summary of the method: (§2)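 Steady-state levels of full-length or NTD-deleted NPC1L1 L1072T/L1168I-GFP were measured in stably expressing HEK293 cells treated with compound at 1–30 µM or vehicle. GFP fluorescence in cell lysates was normalized to total protein by bicinchoninic acid assay. Values are expressed as % of vehicle-treated cells.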

[4] = target: T1, NPC1-like intracellular cholesterol transporter 1 (Homo sapiens); experiment: Binding affinity to human EGFP-tagged NTD-deleted NPC1L1 L1072T/L1168I mutant expressed in HEK293 cells assessed as protein stabilization after 24 hrs by fluorescence assay; assay type: cell-based; summary of the method: as §2
HEK293 = experiment: Cytotoxicity against HEK293 cells transfected with human GFP-tagged NPC1L1 L1072T/L1168I mutant at 30 uM; assay type: cell-based; settings: hek293, 30 µM
[5] = target: Liver X receptor (Homo sapiens) (UniProt Q13133+P55055); experiment: Activation of LXR (unknown origin) expressed in HEK293 cells at 30 uM after 16 hrs by luciferase reporter gene assay; assay type: cell-based
[6] = target: T1, NPC1-like intracellular cholesterol transporter 1 (Homo sapiens); experiment: Binding affinity to human EGFP-tagged NTD-deleted NPC1L1 L1072T/L1168I mutant expressed in HEK293 cells assessed as localization to plasma membrane after 24 hrs by fluorescence microscopic analysis; assay type: cell-based
Summary of the method: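 Stable HEK293 lines expressing NTD-deleted NPC1L1 L1072T/L1168I-EGFP were grown 24 h on poly-D-lysine-coated glass-bottomed wells and treated with compound (0.1% final DMSO). Cells were fixed in 3.7% formaldehyde-PBS with Hoechst-33342 nuclear counterstain. NPC1L1-GFP localization was examined by fluorescence imaging.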

Homo sapiens = species on record: Homo sapiens; experiment: Selectivity for human GFP-tagged NPC1L1 L1072T/L1168I mutant over LXR (unknown origin)

| Compound | Activity [1] [%] | Activity [2] [%] | other results |
| --- | --- | --- | --- |
| CCCCCn1c(=O)c2c(c3cc(C(=O)N(CC)C4CC4)ccc31)CCCCC2 | 35 | 3 |  |
| CCCCn1c(=O)c2c(c3cc(C(=O)NCCC)ccc31)CCCCC2 | 36 | 0 |  |
| CCN(C(=O)c1ccc2c(c1)c1c(c(=O)n2Cc2ccccc2)CCCCC1)C1CC1 | 14 | 0 |  |
| CCCC(=O)N1CC2=C(CCCC2)c2cc(C(=O)N(CC)CC)ccc21 | 1 |  |  |
| CCN(C(=O)c1ccc2c(c1)c1c(c(=O)n2CCO)CCCCC1)C1CC1 | 0 |  |  |
| CCCn1c(=O)c2c(c3cc(C(=O)N(CC)C4CC4)ccc31)CCCCC2 | 39 | 0 |  |
| CCCCn1c(=O)c2c(c3cc(C(=O)NC(C)(C)C)ccc31)CCCCC2 | 1 |  |  |
| CCCCN1C(=O)CCc2cc(C(=O)N(CC)CC)ccc21 | 1 |  |  |
| CCCCNC(=O)c1ccc2c(c1)c1c(c(=O)n2CCCC)CCCCC1 | 18 | 0 |  |
| CCCCn1c(=O)c2c(c3cc(C(=O)NC4CCCC4)ccc31)CCCCC2 | 16 | 6 |  |
| CCCCn1c(=O)c2c(c3cc(C(=O)NCCO)ccc31)CCCCC2 | 0 |  |  |
| CCN(C(=O)c1ccc2[nH]c(=O)c3c(c2c1)CCCCC3)C1CC1 | 0 |  | Activity [3]: Active; Activity [4]: Active |
| CCCCn1c(=O)c2c(c3cc(C(=O)Nc4ccccc4)ccc31)CCCCC2 | 0 |  |  |
| CCCCn1c(=O)c2c(c3cc(C(=O)N(CC)CC)ccc31)CCCC2 | 42 | 2 |  |
| CCCCn1c(=O)c2c(c3cc(C(=O)N(C)C)ccc31)CCCCC2 | 2 |  |  |
| CCCCn1c(=O)c2c(c3cc(C(=O)N(CC)CC)ccc31)CCCCCC2 | 44 | 5 |  |

| Compound | Activity [1] [%] | Activity [2] [%] | other results |
| --- | --- | --- | --- |
| CCCCn1c(=O)c2c(c3cc(C(=O)NC4CC4)ccc31)CCCCC2 | 49 | 3 |  |
| CCCCn1c(=O)c2c(c3cc(C(=O)N4CCCC4)ccc31)CCCCC2 | 33 | 1 |  |
| CCCCn1c(=O)c2c(c3cc(C(=O)N(C)C4CC4)ccc31)CCCCC2 | 21 | 1 |  |
| CCCCn1c(=O)c2c(c3cc(C(=O)NCC)ccc31)CCCCC2 | 28 | 0 |  |
| CCCCn1c(=O)c2c(c3cc(C(=O)NC4CCCCC4)ccc31)CCCCC2 | 5 | 2 |  |
| CCN(C(=O)c1ccc2c(c1)c1c(c(=O)n2CCOC)CCCCC1)C1CC1 | 0 |  |  |
| CCCCn1c(=O)c2c(c3cc(C(N)=O)ccc31)CCCCC2 | 0 |  |  |
| CCCCn1c(=O)c2c(c3cc(C(=O)NC)ccc31)CCCCC2 | 23 | 0 |  |
| CCCCN1C(=O)c2ccccc2Oc2cc(C(=O)N(CC)CC)ccc21 | 3 |  |  |
| CCCCn1c(=O)c2c(c3cc(C(=O)N(CC)CC)ccc31)CCCCC2 | 42 | 14 |  |
| CCN(C(=O)c1ccc2c(c1)c1c(c(=O)n2C(C)C)CCCCC1)C1CC1 |  | 0 | Activity (HEK293): Toxic |
| CCCCn1c(=O)c2c(c3cc(C(=O)N(CC)C4CC4)ccc31)CCCCC2 | 45 | 8 | Activity [5]: inactive; Activity [6]: Active; Activity [3]: Active; Activity [4]: Active; Selectivity ratio (Homo sapiens): 2 |
| CCCCCCn1c(=O)c2c(c3cc(C(=O)N(CC)C4CC4)ccc31)CCCCC2 |  | 1 | Activity (HEK293): Toxic |
| CCN(C(=O)c1ccc2c(c1)c1c(c(=O)n2CC)CCCCC1)C1CC1 | 7 |  | Activity [3]: Active; Activity [4]: Active |
| CCCCn1c(=O)c2c(c3cc(C(=O)NC(C)C)ccc31)CCCCC2 | 25 | 0 |  |
| CCN(C(=O)c1ccc2c(c1)c1c(c(=O)n2C)CCCCC1)C1CC1 | 0 |  |  |

The next lines start with results.

| Activity [1] [%] | Activity [2] [%] | Compound | other results |
| --- | --- | --- | --- |
| 50 | 14 | CCCCn1c(=O)c2ccccc2c2cc(C(=O)N(CCC)CCC)ccc21 |  |
| 0 |  | CCCCn1c(=O)c2ccccc2c2cc(C(=O)N(CCO)CCO)ccc21 |  |
| 0 |  | CCN(CC)C(=O)c1ccc2c(c1)c1ccccc1c(=O)n2Cc1ccccc1 |  |
| 0 |  | CCN(CC)C(=O)c1ccc2c(c1)c1ccccc1c(=O)n2CCCC(=O)O |  |
| 18 | 0 | CCN(CC)C(=O)c1ccc2c(c1)c1ccccc1c(=O)n2Cc1ccc(OC)cc1 |  |
| 0 |  | CCCCn1c(=O)c2ccccc2c2cc(C(=O)NCc3ccccc3)ccc21 |  |
| 0 |  | CCN(CC)C(=O)c1ccc2c(c1)c1ccccc1c(=O)n2CC(=O)N(C)C |  |
| 47 | 0 | CCCCn1c(=O)c2ccccc2c2cc(C(=O)N3CCCCC3)ccc21 |  |
| 45 | 1 | CCCCn1c(=O)c2ccccc2c2cc(C(=O)N(CC)CC)ccc21 |  |
| 0 |  | CCN(CC)C(=O)c1ccc2c(c1)c1ccccc1c(=O)n2CCCC(=O)N(C)C |  |
| 0 |  | CCCCn1c(=O)c2ccccc2c2cc(C(N)=O)ccc21 |  |
| 15 | 1 | CCCCn1c(=O)c2c(c3cc(C(=O)N(CC)CC)ccc31)CCC2 |  |
| 4 |  | CCCCn1c(=O)c2ccccc2c2cc(C(=O)N(C)C)ccc21 |  |
| 55 | 14 | CCCCn1c(=O)c2ccccc2c2cc(C(=O)NC3CC3)ccc21 |  |
| 24 | 1 | CCCCn1c(=O)c2ccccc2c2cc(C(=O)NC)ccc21 |  |
| 0 |  | CCCCn1c(=O)c2ccccc2c2cc(C(=O)N3CCOCC3)ccc21 |  |
| 4 |  | CCN(CC)C(=O)c1ccc2c(c1)c1ccccc1c(=O)n2CC |  |
| 49 | 0 | CCCCn1c(=O)c2ccccc2c2cc(C(=O)NC(C)C)ccc21 |  |
| 11 | 3 | CCCCn1c(=O)c2ccccc2c2cc(C(=O)NC3CCCCC3)ccc21 |  |
| 0 |  | CCCCn1c(=O)c2ccccc2c2cc(C(=O)NC3CCCC3)ccc21 |  |
| 41 | 11 | CCCCn1c(=O)c2ccccc2c2cc(C(=O)NC(C)(C)C)ccc21 |  |
| 0 |  | CCN(CC)C(=O)c1ccc2[nH]c(=O)c3ccccc3c2c1 |  |
| 0 |  | CCN(CC)C(=O)c1ccc2c(c1)c1ccccc1c(=O)n2CC(=O)O |  |
| 0 |  | CCN(CC)C(=O)c1ccc2c(c1)c1ccccc1c(=O)n2C |  |
|  | 18 | CCCCN(CCCC)C(=O)c1ccc2c(c1)c1ccccc1c(=O)n2CCCC | Activity (HEK293): Toxic |
